ChEMBL document CHEMBL5329156, “Discovery and development of novel substituted monohydrazides as potent antifungal agents” (RSC Med Chem, 2023)
Active and inactive are the calls of the source.

Assays:
Candida albicans [1] = experiment: Antifungal activity against Candida albicans ATCC 10231 assessed as fungal growth inhibition by double dilution method; assay type: functional
Outline: (§1)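 Broth microdilution after CLSI M27-A3/M38-A2 with minor changes. Single colony grown overnight in YPD at 35 °C, 200 rpm. Compound final range 0.06-31.3 µg/mL; incubated 48 h at 35 °C.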

Candida albicans [2] = experiment: Antifungal activity against Candida albicans ATCC 64124 assessed as fungal growth inhibition by double dilution method; assay type: functional
Outline: (§2)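 Broth microdilution after CLSI M27-A3/M38-A2 with minor modifications. A single colony was grown overnight in YPD at 35 °C with shaking at 200 rpm. Cells were mixed 1:1 with compound (final 0.06-31.3 µg/mL, from DMSO stocks) and incubated 48 h at 35 °C.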

Candida albicans [3] = experiment: Antifungal activity against itraconazole/fluconazole susceptible Candida albicans ATCC MYA-2876 assessed as fungal growth inhibition by double dilution method; assay type: functional; outline: as §2
Candida albicans [4] = experiment: Antifungal activity against itraconazole/fluconazole resistant Candida albicans ATCC 90819 assessed as fungal growth inhibition by double dilution method; assay type: functional; outline: as §2
Candida albicans [5] = experiment: Antifungal activity against itraconazole/fluconazole susceptible Candida albicans ATCC MYA-2310 assessed as fungal growth inhibition by double dilution method; assay type: functional; outline: as §2
Candida albicans [6] = experiment: Antifungal activity against itraconazole/fluconazole resistant Candida albicans ATCC MYA-1237 assessed as fungal growth inhibition by double dilution method; assay type: functional; outline: as §2
Candida albicans [7] = experiment: Antifungal activity against itraconazole/fluconazole resistant Candida albicans ATCC MYA-1003 assessed as fungal growth inhibition by double dilution method; assay type: functional; outline: as §2
Nakaseomyces glabratus [8] = experiment: Antifungal activity against Candida glabrata ATCC 2001 assessed as fungal growth inhibition by double dilution method; assay type: functional; outline: as §1
Pichia kudriavzevii [9] = experiment: Antifungal activity against Pichia kudriavzevii ATCC 6258 assessed as fungal growth inhibition by double dilution method; assay type: functional; outline: as §1
Nakaseomyces glabratus [10] = experiment: Antifungal activity against Candida glabrata ATCC 22019 assessed as fungal growth inhibition by double dilution method; assay type: functional; outline: as §1
[Candida] auris [11] = Antifungal activity against Candida auris AR Bank # 0384 assessed as fungal growth inhibition by double dilution method; assay type: functional; conditions: Candidozyma auris; outline: as §1
[Candida] auris [12] = Antifungal activity against Candida auris AR Bank # 0390 assessed as fungal growth inhibition by double dilution method; assay type: functional; conditions: Candidozyma auris; outline: as §1
Cryptococcus neoformans = experiment: Antifungal activity against Cryptococcus neoformans ATCC MYA-895 assessed as fungal growth inhibition by double dilution method; assay type: functional; outline: as §1
Aspergillus terreus = experiment: Antifungal activity against Aspergillus terreus ATCC MYA-3633 assessed as fungal growth inhibition by double dilution method; assay type: functional
Aspergillus fumigatus [13] = experiment: Antifungal activity against Aspergillus fumigatus NRRL 163 assessed as fungal growth inhibition by double dilution method; assay type: functional
Aspergillus flavus = experiment: Antifungal activity against Aspergillus flavus ATCC MYA-3631 assessed as fungal growth inhibition by double dilution method; assay type: functional
Aspergillus nidulans = experiment: Antifungal activity against Aspergillus nidulans ATCC 38163 assessed as fungal growth inhibition by double dilution method; assay type: functional
Aspergillus fumigatus [14] = experiment: Antifungal activity against Aspergillus fumigatus NRRL 5109 assessed as fungal growth inhibition by double dilution method; assay type: functional
Aspergillus fumigatus [15] = experiment: Antifungal activity against Aspergillus fumigatus NRRL 6113 assessed as fungal growth inhibition by double dilution method; assay type: functional
[Candida] auris [16] = Antifungal activity against Candida auris AR Bank # 381 assessed as fungal growth inhibition by double dilution method; assay type: functional; conditions: Candidozyma auris; outline: as §1
[Candida] auris [17] = Antifungal activity against Candida auris AR Bank # 382 assessed as fungal growth inhibition by double dilution method; assay type: functional; conditions: Candidozyma auris; outline: as §1
[Candida] auris [18] = Antifungal activity against Candida auris AR Bank # 383 assessed as fungal growth inhibition by double dilution method; assay type: functional; conditions: Candidozyma auris; outline: as §1
[Candida] auris [19] = Antifungal activity against Candida auris AR Bank # 384 assessed as fungal growth inhibition by double dilution method; assay type: functional; conditions: Candidozyma auris; outline: as §1
[Candida] auris [20] = Antifungal activity against Candida auris AR Bank # 385 assessed as fungal growth inhibition by double dilution method; assay type: functional; conditions: Candidozyma auris; outline: as §1
[Candida] auris [21] = Antifungal activity against Candida auris AR Bank # 386 assessed as fungal growth inhibition by double dilution method; assay type: functional; conditions: Candidozyma auris; outline: as §1
[Candida] auris [22] = Antifungal activity against Candida auris AR Bank # 387 assessed as fungal growth inhibition by double dilution method; assay type: functional; conditions: Candidozyma auris; outline: as §1
[Candida] auris [23] = Antifungal activity against Candida auris AR Bank # 388 assessed as fungal growth inhibition by double dilution method; assay type: functional; conditions: Candidozyma auris; outline: as §1
[Candida] auris [24] = Antifungal activity against Candida auris AR Bank # 389 assessed as fungal growth inhibition by double dilution method; assay type: functional; conditions: Candidozyma auris; outline: as §1
[Candida] auris [25] = Antifungal activity against Candida auris AR Bank # 390 assessed as fungal growth inhibition by double dilution method; assay type: functional; conditions: Candidozyma auris; outline: as §1
Candida duobushaemulonii [26] = experiment: Antifungal activity against Candida duobushaemulonii AR Bank # 391 assessed as fungal growth inhibition by double dilution method; assay type: functional; conditions: Candidozyma duobushaemuli; outline: as §1
Candida duobushaemulonii [27] = experiment: Antifungal activity against Candida duobushaemulonii AR Bank # 392 assessed as fungal growth inhibition by double dilution method; assay type: functional; conditions: Candidozyma duobushaemuli; outline: as §1
[Candida] haemuloni [28] = Antifungal activity against Candida haemulonii AR Bank # 393 assessed as fungal growth inhibition by double dilution method; assay type: functional; conditions: Candidozyma haemuli; outline: as §1
Candida duobushaemulonii [29] = experiment: Antifungal activity against Candida duobushaemulonii AR Bank # 394 assessed as fungal growth inhibition by double dilution method; assay type: functional; conditions: Candidozyma duobushaemuli; outline: as §1
[Candida] haemuloni [30] = Antifungal activity against Candida haemulonii AR Bank # 395 assessed as fungal growth inhibition by double dilution method; assay type: functional; conditions: Candidozyma haemuli; outline: as §1
Kodamaea ohmeri = experiment: Antifungal activity against Kodamaea ohmeri AR Bank # 396 assessed as fungal growth inhibition by double dilution method; assay type: functional; outline: as §1
Pichia kudriavzevii [31] = experiment: Antifungal activity against Pichia kudriavzevii AR Bank # 397 assessed as fungal growth inhibition by double dilution method; assay type: functional; outline: as §1
Clavispora lusitaniae = experiment: Antifungal activity against Clavispora lusitaniae AR Bank # 398 assessed as fungal growth inhibition by double dilution method; assay type: functional; outline: as §1
Saccharomyces cerevisiae [32] = experiment: Antifungal activity against Saccharomyces cerevisiae AR Bank # 399 assessed as fungal growth inhibition by double dilution method; assay type: functional; outline: as §1
Saccharomyces cerevisiae [33] = experiment: Antifungal activity against Saccharomyces cerevisiae AR Bank # 400 assessed as fungal growth inhibition by double dilution method; assay type: functional; outline: as §1
J774.A1 = experiment: Cytotoxicity against J774A.1 cells assessed as reduction in cell viability at 31.3 microg/ml; assay type: toxicity, cell-based; conditions: mouse, dose 31.3 µg/ml
Outline: (§3)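 Cells in DMEM with 10% FBS and 1% Pen/Strep, seeded at 10,000 cells/well and held overnight at 37 °C, 5% CO2. Compounds added at final 31.3-0.12 µg/mL (0.05% DMSO vehicle) for 24 h. Resazurin then added for 6 h; fluorescence read at ex 560/em 590. Triton X-100 1% as positive control; values normalized to vehicle. Run in quadruplicate.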

HEK293 = experiment: Cytotoxicity against human HEK-293 cells assessed as reduction in cell viability at 31.3 microg/ml; assay type: toxicity, cell-based; conditions: dose 31.3 µg/ml; outline: as §3
HepG2 = experiment: Cytotoxicity against human HepG2 cells assessed as reduction in cell viability upto 31.3 microg/ml; assay type: toxicity, cell-based; conditions: dose < 31.3 µg/ml; outline: as §3
Candida albicans [34] = experiment: Antibiofilm activity against Candida albicans ATCC 10231 assessed as reduction in biofilm production at 1.96 to 3.9 microg/ml by biofilm formation assay; assay type: functional, organism-based; conditions: dose 1.96-3.9 µg/ml
[35] = Cytotoxicity against human HepG2 cells assessed as cell survival at 31.3 microg/ml relative to control; assay type: toxicity, cell-based; conditions: at 31.3 µg/mL, read-out: Activity; outline: as §3

O=C(NNc1ccc(F)cc1F)c1ccccn1
0.24 mg/L: MIC (Cryptococcus neoformans) | MIC ([Candida] auris [24]) | MIC ([Candida] haemuloni [30])
3.9 mg/L: MIC (Candida duobushaemulonii [29])
0.98 mg/L: MIC (Candida albicans [3]) | MIC (Candida albicans [4]) | MIC (Nakaseomyces glabratus [8]) | MIC (Aspergillus terreus) | MIC (Kodamaea ohmeri)
> 31.3 mg/L: MIC (Aspergillus fumigatus [13])
≤ 0.06 mg/L: MIC (Pichia kudriavzevii [31])
1.95 mg/L: MIC (Candida albicans [2]) | MIC (Nakaseomyces glabratus [10]) | MIC (Clavispora lusitaniae)
inactive: Activity (Candida albicans [34])
0.49 mg/L: MIC (Candida albicans [6]) | MIC (Candida albicans [7]) | MIC (Pichia kudriavzevii [9]) | MIC ([Candida] auris [11]) | MIC (Aspergillus nidulans) | MIC ([Candida] auris [16]) | MIC ([Candida] auris [17]) | MIC ([Candida] auris [18]) | MIC ([Candida] auris [19]) | MIC ([Candida] auris [20]) | MIC ([Candida] auris [21]) | MIC (Candida duobushaemulonii [27]) | MIC ([Candida] haemuloni [28]) | MIC (Saccharomyces cerevisiae [32]) | MIC (Saccharomyces cerevisiae [33])
0.12 mg/L: MIC (Candida albicans [1]) | MIC ([Candida] auris [12]) | MIC ([Candida] auris [22]) | MIC ([Candida] auris [23]) | MIC ([Candida] auris [25]) | MIC (Candida duobushaemulonii [26])
31.3 mg/L: MIC (Candida albicans [5]) | MIC (Aspergillus fumigatus [15])
15.6 mg/L: MIC (Aspergillus flavus) | MIC (Aspergillus fumigatus [14])
Non-Toxic: Activity (J774.A1) | Activity (HEK293) | Activity (HepG2)

O=C(NNc1cc(F)cc(F)c1)c1ccccn1
7.8 mg/L: MIC (Nakaseomyces glabratus [8])
0.12 mg/L: MIC ([Candida] auris [17]) | MIC (Kodamaea ohmeri) | MIC (Pichia kudriavzevii [31])
Non-Toxic: Activity (J774.A1) | Activity (HEK293)
0.49 mg/L: MIC (Candida albicans [7]) | MIC ([Candida] auris [12]) | MIC (Aspergillus nidulans) | MIC ([Candida] auris [25]) | MIC (Candida duobushaemulonii [27]) | MIC ([Candida] haemuloni [28]) | MIC (Clavispora lusitaniae)
0.24 mg/L: MIC (Pichia kudriavzevii [9]) | MIC ([Candida] auris [11]) | MIC (Cryptococcus neoformans) | MIC ([Candida] auris [18]) | MIC ([Candida] auris [20]) | MIC ([Candida] auris [22]) | MIC ([Candida] auris [23]) | MIC ([Candida] auris [24]) | MIC (Candida duobushaemulonii [26]) | MIC (Candida duobushaemulonii [29]) | MIC ([Candida] haemuloni [30])
inactive: Activity (Candida albicans [34])
0.98 mg/L: MIC (Candida albicans [2]) | MIC (Candida albicans [3]) | MIC (Candida albicans [4]) | MIC (Candida albicans [5]) | MIC (Aspergillus terreus) | MIC ([Candida] auris [16]) | MIC ([Candida] auris [19]) | MIC (Saccharomyces cerevisiae [33])
1.95 mg/L: MIC (Candida albicans [6]) | MIC (Nakaseomyces glabratus [10]) | MIC (Aspergillus flavus) | MIC (Saccharomyces cerevisiae [32])
89%: viability at 31.3 microg/ml [35]
> 31.3 mg/L: MIC (Aspergillus fumigatus [13]) | MIC (Aspergillus fumigatus [14])
31.3 mg/L: MIC (Aspergillus fumigatus [15])
≤ 0.06 mg/L: MIC (Candida albicans [1]) | MIC ([Candida] auris [21])
